Assay results taken from ChEMBL document CHEMBL3351346, “Design, synthesis, structure-function relationship, bioconversion, and pharmacokinetic evaluation of ertapenem prodrugs” (J Med Chem, 2014).

How the values were obtained:
[1] = Stability in pH 7.4 phosphate buffer assessed as compound remaining at 50 uM after 3 hrs by LC-MS/MS method; assay type: physicochemical; conditions: read-out: Stability
[2] = test system: Canis familiaris; assay: (§1) AUC (0 to 8 hrs) in fasted Beagle dog at 10 mg/kg dosed through intraduodenal route by LC-MS/MS method; assay type: ADME, organism-based, Canis lupus familiaris, Plasma; design: time < 8 hr, dose 10 mg/kg, route intraduodenal; conditions: in vivo, other, 8 h, BLD = below limit of detection
Method in brief: (§2)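 Prodrugs were given intraduodenally to bypass stomach acid. Plasma was sampled at intervals over 8 h, and parent prodrug, the two monoester metabolites and ertapenem were quantified by LC-MS/MS. The lower limit of quantitation was 5 nM. AUC(0–8) was used, and it differed from AUC(0–∞) by ±20%. Vehicles were 30% Captisol or 0.5% methylcellulose, as solution or suspension depending on compound.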

[3] = test system: Canis familiaris; assay: AUC (0 to 8 hrs) in fasted Beagle dog assessed as 8-OH, C-3 ester level at 10 mg/kg dosed through intraduodenal route by LC-MS/MS method; assay type: ADME, organism-based, Canis lupus familiaris, Plasma; design: time < 8 hr, dose 10 mg/kg, route intraduodenal; conditions: in vivo, other; method in brief: as §2
[4] = test system: Rattus norvegicus; assay: AUC (0 to 8 hrs) in fasted Sprague-Dawley rat assessed as 8-OH, benzoate ester level at 10 mg/kg dosed through intraduodenal route by LC-MS/MS method; assay type: ADME, organism-based, Plasma; design: time < 8 hr, dose 10 mg/kg, route intraduodenal; conditions: in vivo, other, BLD = below limit of detection; method in brief: as §2
[5] = test system: Canis familiaris; assay: Oral bioavailability in fasted Beagle dog assessed as assessed as ertapenem and monoetser metabolites level at 10 mg/kg dosed through intraduodenal route by LC-MS/MS method; assay type: ADME, organism-based, Canis lupus familiaris; conditions: in vivo
Method in brief: (§3)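 Total absorption followed intraduodenal dosing with LC-MS/MS of plasma over 8 h. It was calculated as the combined dose-normalized AUC of circulating parent prodrug, ertapenem and two monoesters, divided by dose-normalized AUC of ertapenem given iv. Vehicle was 30% Captisol or 0.5% methylcellulose.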

[6] = Stability in pH 6.5 simulated gastrointestinal fluid assessed as compound remaining at 50 uM after 3 hrs by LC-MS/MS method; assay type: ADME; conditions: read-out: Stability
Method in brief: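 Compounds at 50 μM were incubated in fasted-state simulated intestinal fluid (FaSSIF, pH 6.5) for over 3 h. Percent remaining was determined by LC-MS/MS.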

[7] = test system: Rattus norvegicus; assay: Oral bioavailability in fasted Sprague-Dawley rat assessed as ertapenem level at 10 mg/kg dosed through intraduodenal route by LC-MS/MS method; assay type: ADME, organism-based; conditions: in vivo
Method in brief: (§4)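 After intraduodenal dosing, plasma over 8 h was analysed by LC-MS/MS. Bioavailability was calculated as dose-normalized AUC of ertapenem formed from the prodrug divided by dose-normalized AUC of ertapenem dosed iv. Vehicle was 30% Captisol or 0.5% methylcellulose.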

[8] = test system: Canis familiaris; assay: AUC (0 to 8 hrs) in fasted Beagle dog assessed as 8-OH, benzoate ester level at 10 mg/kg dosed through intraduodenal route by LC-MS/MS method; assay type: ADME, organism-based, Canis lupus familiaris, Plasma; design: time < 8 hr, dose 10 mg/kg, route intraduodenal; conditions: in vivo, other; method in brief: as §2
[9] = test system: Canis familiaris; assay: Oral bioavailability in fasted Beagle dog assessed as ertapenem level at 10 mg/kg dosed through intraduodenal route by LC-MS/MS method; assay type: ADME, organism-based, Canis lupus familiaris; conditions: in vivo; method in brief: as §4
[10] = test system: Rattus norvegicus; assay: Oral bioavailability in fasted Sprague-Dawley rat assessed as ertapenem and monoetser metabolites level at 10 mg/kg dosed through intraduodenal route by LC-MS/MS method; assay type: ADME, organism-based; conditions: in vivo; method in brief: as §3
[11] = test system: Rattus norvegicus; assay: AUC (0 to 8 hrs) in fasted Sprague-Dawley rat at 10 mg/kg dosed through intraduodenal route by LC-MS/MS method; assay type: ADME, organism-based, Plasma; design: time < 8 hr, dose 10 mg/kg, route intraduodenal; conditions: in vivo, other, 8 h, BLD = below limit of detection; method in brief: as §2
[12] = Stability in pH 2.0 simulated gastric fluid assessed as compound degradation to beta-lactam ring open products at 1 uM after 60 mins by LC-MS/MS method; assay type: ADME; conditions: read-out: Drug degradation
Method in brief: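 Incubation was in simulated gastric fluid (SGF, pH 2.0) for 60 min, with loss to the β-lactam ring-opened product measured by LC-MS/MS.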

[13] = test system: Rattus norvegicus; assay: AUC (0 to 8 hrs) in fasted Sprague-Dawley rat assessed as 8-OH, C-3 ester level at 10 mg/kg dosed through intraduodenal route by LC-MS/MS method; assay type: ADME, organism-based, Plasma; design: time < 8 hr, dose 10 mg/kg, route intraduodenal; conditions: in vivo, other, BLD = below limit of detection; method in brief: as §2
[14] = test system: Rattus norvegicus; assay: AUC (0 to 8 hrs) in fasted Sprague-Dawley rat assessed as ertapenem level at 10 mg/kg dosed through intraduodenal route by LC-MS/MS method; assay type: ADME, organism-based, Plasma; design: time < 8 hr, dose 10 mg/kg, route intraduodenal; conditions: in vivo, other; method in brief: as §2
[15] = Stability in rat plasma assessed as compound remaining at 50 uM at 37 degC after 60 mins by LC-MS/MS method; assay type: ADME, cell-free; conditions: read-out: Stability
Method in brief: (§5)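 Prodrugs were incubated in rat or human plasma for 60 min. Disappearance of prodrug and concomitant appearance of ertapenem were followed by LC-MS/MS, and in selected cases monoesters from partial hydrolysis were also monitored. Ertapenem itself was incubated the same way as a control.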

[16] = Stability in human plasma assessed as compound remaining at 50 uM at 37 degC after 60 mins by LC-MS/MS method; assay type: ADME, cell-free; conditions: read-out: Stability; method in brief: as §5
[17] = test system: Canis familiaris; assay: AUC (0 to 8 hrs) in fasted Beagle dog assessed as ertapenem level at 10 mg/kg dosed through intraduodenal route by LC-MS/MS method; assay type: ADME, organism-based, Canis lupus familiaris, Plasma; design: time < 8 hr, dose 10 mg/kg, route intraduodenal; conditions: in vivo, other; method in brief: as §2
[18] = as §1; assay type: ADME, organism-based, Canis lupus familiaris, Plasma; design: time < 8 hr, dose 10 mg/kg, route intraduodenal; conditions: Beagle, plasma; method in brief: as §2

Row | Structure (SMILES) | remaining at 3 h, 50 µM [1] [%] | AUC [2] | AUC [3] [µM·h] | F [5] [%] | remaining at 3 h, 50 µM [6] [%] | F [7] [%] | F [9] [%] | F [10] [%] | AUC [11] | degraded at 1 h, 1 µM [12] [%] | AUC [14] [µM·h] | remaining at 1 h, 50 µM [15] [%] | remaining at 1 h, 50 µM [16] [%] | AUC [17] [µM·h] | AUC(0-t) at 8 h [18] [µM·h] | AUC [8] [µM·h] | also measured
1 | C[C@@H](O)[C@H]1C(=O)N2C(C(=O)OCOC(=O)C(C)(C)C)=C(S[C@@H]3CN[C@H](C(=O)Nc4cccc(C(=O)OCOC(=O)C(C)(C)C)c4)C3)[C@H](C)[C@H]12 | > 95 | BLD | < 0.1 | 3.07 | > 95 | 0.4 | 3 | 0.4 | BLD | > 25 | – | – | – | – | – | – | AUC [4]: BLD; AUC ([8]; BLD = below limit of detection): BLD; AUC [13]: BLD
2 | CC(C)C(=O)OCOC(=O)C1=C(S[C@@H]2CN[C@H](C(=O)Nc3cccc(C(=O)OCOC(=O)C(C)C)c3)C2)[C@H](C)[C@@H]2[C@@H]([C@@H](C)O)C(=O)N12 | > 95 | BLD | – | 3.6 | > 95 | 1.8 | 3.6 | 1.8 | BLD | > 25 | 0.9 | 1 | 8 | 2.2 | – | – | AUC ([3]; BLD = below limit of detection): BLD; AUC [4]: BLD; AUC ([8]; BLD = below limit of detection): BLD; AUC [13]: BLD
3 | CC(C)C(=O)OCOC(=O)C1=C(S[C@@H]2CN[C@H](C(=O)Nc3cccc(C(=O)[O-])c3)C2)[C@H](C)[C@@H]2[C@@H]([C@@H](C)O)C(=O)N12.[Na+] | > 95 | – | – | – | > 95 | 1.2 | – | 1.2 | BLD | > 25 | 0.7 | 0 | 15 | – | – | – | AUC [13]: BLD
4 | CC(C)c1oc(=O)oc1COC(=O)C1=C(S[C@@H]2CN[C@H](C(=O)Nc3cccc(C(=O)OCc4oc(=O)oc4C(C)C)c3)C2)[C@H](C)[C@@H]2[C@@H]([C@@H](C)O)C(=O)N12 | > 95 | – | – | – | > 95 | 0.9 | – | 0.9 | BLD | > 25 | 0.4 | 6 | 8 | – | – | – | –
5 | C[C@@H](O)[C@H]1C(=O)N2C(C(=O)OCc3oc(=O)oc3C(C)(C)C)=C(S[C@@H]3CN[C@H](C(=O)Nc4cccc(C(=O)OCc5oc(=O)oc5C(C)(C)C)c4)C3)[C@H](C)[C@H]12 | > 95 | BLD | – | 0.4 | > 95 | 0.3 | 0.4 | 0.3 | BLD | > 25 | 0.2 | 0 | 10 | 0.2 | – | – | –
6 | COC(=O)C1=C(S[C@@H]2CN[C@H](C(=O)Nc3cccc(C(=O)OC)c3)C2)[C@H](C)[C@@H]2[C@@H]([C@@H](C)O)C(=O)N12 | > 95 | – | 3.9 | 24.2 | > 95 | – | 14.3 | – | – | > 25 | – | 0 | 0 | 12 | 0.8 | 3.6 | –
7 | CCCOC(=O)C1=C(S[C@@H]2CN[C@H](C(=O)Nc3cccc(C(=O)OCCC)c3)C2)[C@H](C)[C@@H]2[C@@H]([C@@H](C)O)C(=O)N12 | > 95 | – | – | 11 | > 95 | – | 9.8 | – | – | > 25 | – | 0 | 7 | 7.3 | 1 | – | –
8 | CCCCOC(=O)C1=C(S[C@@H]2CN[C@H](C(=O)Nc3cccc(C(=O)OCCCC)c3)C2)[C@H](C)[C@@H]2[C@@H]([C@@H](C)O)C(=O)N12 | > 95 | – | – | 16.9 | > 95 | – | 13.1 | – | – | > 25 | – | 2 | 1 | 9.4 | 2.8 | – | –
9 | CCCCCCCCOC(=O)C1=C(S[C@@H]2CN[C@H](C(=O)Nc3cccc(C(=O)OCCCCCCCC)c3)C2)[C@H](C)[C@@H]2[C@@H]([C@@H](C)O)C(=O)N12 | > 95 | – | – | 1.1 | > 95 | – | – | – | – | > 25 | – | 4 | 80 | – | 0.6 | – | F ([9]; BLD = below limit of detection): BLD; AUC ([17]; BLD = below limit of detection): BLD
10 | C[C@@H](O)[C@H]1C(=O)N2C(C(=O)OCC(F)(F)F)=C(S[C@@H]3CN[C@H](C(=O)Nc4cccc(C(=O)OCC(F)(F)F)c4)C3)[C@H](C)[C@H]12 | > 95 | – | 0.8 | 12 | > 95 | 3 | 10.2 | 3 | BLD | > 25 | 1.7 | 3 | 6 | 6.7 | 0.2 | 0.2 | –
11 | CCOC(=O)C1=C(S[C@@H]2CN[C@H](C(=O)Nc3cccc(C(=O)OCC)c3)C2)[C@H](C)[C@@H]2[C@@H]([C@@H](C)OC(C)=O)C(=O)N12 | > 95 | – | 1.8 | 23.3 | > 95 | – | 15.4 | – | – | > 25 | – | 0 | 37 | 11.3 | < 0.1 | 2.2 | –
12 | CCOC(=O)C1=C(S[C@@H]2CN[C@H](C(=O)Nc3cccc(C(=O)OCC)c3)C2)[C@H](C)[C@@H]2[C@@H]([C@@H](C)OC(=O)[C@@H](N)C(C)C)C(=O)N12 | > 95 | BLD | 0.9 | 14.9 | > 95 | – | 9.7 | – | – | > 25 | – | 0 | 38 | 6.5 | – | 1 | –
13 | CC(=O)O[C@H](C)[C@H]1C(=O)N2C3=C(S[C@@H]4CN[C@@H](C4)C(=O)Nc4cccc(c4)C(=O)OCOCOC3=O)[C@H](C)[C@H]12 | > 95 | – | – | 16 | > 95 | – | 13.4 | – | – | > 25 | – | 0 | 30 | 10.1 | 0.1 | – | –
14 | CCOC(=O)C1=C(S[C@H]2C[C@@H](C(=O)Nc3cccc(C(=O)OCC)c3)N(C(=O)OCc3oc(=O)oc3C)C2)[C@H](C)[C@@H]2[C@@H]([C@@H](C)O)C(=O)N12 | > 95 | BLD | 0.7 | 14.4 | > 95 | – | 6.4 | – | – | > 25 | – | 0 | 9 | 3.4 | – | 3.1 | –
